Test [1] has as its system Mycobacterium tuberculosis. Description: Antitubercular activity against Mycobacterium tuberculosis H37Rv expressing GFP after 7 days by reporter gene assay. It is filed as functional. The settings on record: 168 h. The method in brief:
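Compound dissolved in DMSO, two-fold dilutions in 7H9 broth; Mtb H37Rv-GFP grown in Middlebrook 7H9, inoculum 2 × 10⁵ CFU/mL, exposed 7 days. Fluorescence read; MIC = lowest concentration inhibiting fluorescence by 90% versus bacteria-only wells.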

The next test relates to Candida albicans. Description: Antifungal activity against Candida albicans ATCC 90027 after 48 hrs by broth microdilution method. It is filed as functional. The conditions noted are these: ATCC 90027, 48 h. The procedure, abridged: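 Broth microdilution with two-fold compound dilutions in tryptic soy broth. C. albicans grown in the same medium was exposed for 48 h. Growth was visualized with Alamar Blue. MIC was taken as the lowest concentration that inhibited the Alamar Blue color change.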
In general terms: Broth dilution looks for growth in wells or tubes with falling amounts of substance.

The test system of a further test is Vero. Description: Cytotoxicity against african green monkey Vero cells after 3 days by MTT assay. It is filed as cell-based. The conditions noted are these: Chlorocebus sabaeus, 72 h. The procedure, abridged:
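Early-log-phase Vero cell suspension was exposed to serially diluted compounds (initially in DMSO) in RPMI 1640 for 3 days and read by MTT assay. Effect was normalized to DMSO-only wells and IC50 was calculated.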
Background: Formazan colour is commonly taken as a measure of viable cells.

Test [2] relates to Mycobacterium tuberculosis. Description: Ratio of econazole MIC90 to compound MIC90 for Mycobacterium tuberculosis H37Rv. It counts as functional.
The nature of test [3]: Selectivity index, ratio of IC50 for african green monkey Vero cells to MIC90 for Mycobacterium tuberculosis H37Rv. It counts as functional. The procedure, abridged: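 Vero cells in early log phase, in RPMI 1640, exposed to serial compound dilutions for 3 days; viability by MTT assay; effect normalized to DMSO-only wells, IC50 by curve fitting. SI = Vero IC50 over Mtb H37Rv-GFP MIC (90% fluorescence inhibition, 7-day 7H9 exposure, 2 × 10⁵ CFU/mL inoculum).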

The record followed here is ChEMBL document CHEMBL2157918, “Design and synthesis of 1H-1,2,3-triazoles derived from econazole as antitubercular agents” (Bioorg Med Chem Lett, 2012).

As a reminder, the MIC90 is an inhibitory concentration at the 90% level, which refers to growth in some studies and to a panel of isolates in others. As usually defined, the MIC is the least concentration at which growth counts as inhibited. A word on the IC50: it is the concentration that inhibits the measured activity by half.

Converted amounts (≈) assume the structure as drawn. Where only a bound is given, the exact number is not on record here.

In test [1], `OCc1cn(CC(OCc2ccc(Cl)cc2)c2ccc(Cl)cc2Cl)nn1` (stereo not given) showed an MIC90 above 256 µg/mL. Further, the MIC against Candida albicans is above 256 µg/mL. The IC50 in the test with Vero is 19.8 µg/mL (≈ 48 µM).
In the case of `Clc1ccc(COC(Cn2cc(C3CCCCC3)nn2)c2ccc(Cl)cc2Cl)cc1` (stereo not given), the MIC90 in test [1] is above 256 µg/mL. The compound also registered an MIC with Candida albicans above 256 µg/mL. In addition, the IC50 in the test on Vero is above 12.5 µg/mL.
`CC(C)(C)c1cn(CC(OCc2ccc(Cl)cc2)c2ccc(Cl)cc2Cl)nn1` (stereo not given) showed an MIC90 in test [1] above 256 µg/mL. The same compound displayed an MIC against Candida albicans above 256 µg/mL. Moreover, the IC50 with Vero was above 25 µg/mL.
Consider `Nc1cccc(-c2cn(CC(OCc3ccc(Cl)cc3)c3ccc(Cl)cc3Cl)nn2)c1` (stereo not given), for which the MIC90 in test [1] was above 256 µg/mL. The MIC against Candida albicans was above 256 µg/mL. This compound also came in with an IC50 in the test on Vero above 50 µg/mL.
`Nc1ccc(-c2cn(CC(OCc3ccc(Cl)cc3)c3ccc(Cl)cc3Cl)nn2)cc1` (stereo not given) registered an MIC90 in test [1] of 256 µg/mL (≈ 540 µM). This compound also registered an MIC against Candida albicans above 256 µg/mL. In the test on Vero, this compound had an IC50 above 50 µg/mL.
On the same counts, the results for `Clc1ccc(COC(Cn2cc(-c3ccccn3)nn2)c2ccc(Cl)cc2Cl)cc1` (stereo not given) are 256 µg/mL (≈ 557 µM), above 256 µg/mL and above 50 µg/mL.
For the compound `OC(Cn1ccnn1)c1ccc(Cl)cc1Cl` (stereo not given), the MIC90 in test [1] was found to be 256 µg/mL (≈ 992 µM). The compound further yielded an MIC with Candida albicans above 256 µg/mL. The same compound displayed a half-maximal inhibitory concentration (IC50) in the test with Vero above 200 µg/mL.
Consider `OC(Cn1nnc2ccccc21)c1ccc(Cl)cc1Cl` (stereo not given), for which the MIC90 in test [1] was above 256 µg/mL. In the test with Candida albicans, this compound came in with an MIC above 256 µg/mL. In addition, the IC50 with Vero is above 100 µg/mL.
Regarding `Clc1ccc(COC(Cn2ccnn2)c2ccc(Cl)cc2Cl)cc1` (stereo not given), the MIC90 in test [1] was determined as 64 µg/mL (≈ 167 µM). Besides, the MIC in the test with Candida albicans is above 256 µg/mL. The IC50 with Vero was above 12.5 µg/mL.
On the same counts, the results for `Clc1ccc(COC(Cn2nnc3ccccc32)c2ccc(Cl)cc2Cl)cc1` (stereo not given) are 128 µg/mL (≈ 296 µM), above 256 µg/mL and above 12.5 µg/mL.
Consider `CCCCc1cn(CC(O)c2ccc(Cl)cc2Cl)nn1` (stereo not given), for which, in test [2], the Ratio is reported as 2. In test [1], this compound had an MIC90 of 8 µg/mL (≈ 25.5 µM). Besides, the “Selectivity Index” value in test [3] turned out to be 1. In the test with Candida albicans, this compound displayed an MIC above 256 µg/mL. Also, the IC50 in the test on Vero amounted to 23.3 µg/mL (≈ 74.1 µM).
The compound `OCCc1cn(CC(O)c2ccc(Cl)cc2Cl)nn1` (stereo not given) displayed an MIC90 in test [1] of 256 µg/mL (≈ 847 µM). Moreover, in the test with Candida albicans, the MIC was above 256 µg/mL. Also, the IC50 in the test with Vero worked out at 274 µg/mL (≈ 907 µM).
Compound `OCc1cn(CC(O)c2ccc(Cl)cc2Cl)nn1` (stereo not given) returned an MIC90 in test [1] above 256 µg/mL. The compound further yielded an IC50 with Vero above 100 µg/mL.
On to `OC(Cn1cc(C2CCCCC2)nn1)c1ccc(Cl)cc1Cl` (stereo not given), for which the MIC90 in test [1] came out at 16 µg/mL (≈ 47 µM). The “Selectivity Index” value in test [3] is reported as 1. Further, the MIC against Candida albicans was above 256 µg/mL. Besides, in the test on Vero, half-maximal inhibition (IC50) required 31.9 µg/mL (≈ 93.9 µM).
`CC(C)(C)c1cn(CC(O)c2ccc(Cl)cc2Cl)nn1` (stereo not given) had an MIC90 in test [1] of 32 µg/mL (≈ 102 µM). Further, in the test with Candida albicans, the MIC was determined as 256 µg/mL (≈ 815 µM). Moreover, the IC50 in the test on Vero was found to be 33.9 µg/mL (≈ 108 µM).
On the same counts, the results for `Nc1cccc(-c2cn(CC(O)c3ccc(Cl)cc3Cl)nn2)c1` (stereo not given) are 32 µg/mL (≈ 91.6 µM), above 256 µg/mL and 26.8 µg/mL (≈ 76.7 µM).
As to `Nc1ccc(-c2cn(CC(O)c3ccc(Cl)cc3Cl)nn2)cc1` (stereo not given), the MIC90 in test [1] came out at 32 µg/mL (≈ 91.6 µM). This compound had an MIC against Candida albicans above 256 µg/mL. In the test on Vero, the IC50 worked out at 33.9 µg/mL (≈ 97.2 µM).
The compound `OC(Cn1cc(-c2ccccn2)nn1)c1ccc(Cl)cc1Cl` (stereo not given) displayed an MIC90 in test [1] of 32 µg/mL (≈ 95.5 µM).
In test [1], `CCCCc1cn(CC(OCc2ccc(Cl)cc2)c2ccc(Cl)cc2Cl)nn1` (stereo not given) yielded an MIC90 of 128 µg/mL (≈ 292 µM). Further, in the test on Candida albicans, the MIC is above 256 µg/mL. The same compound came in with an IC50 in the test with Vero of 10.6 µg/mL (≈ 24.2 µM).
On the same counts, the results for `CCCCc1cn(CC(OCc2ccc(OC(F)(F)F)cc2)c2ccc(Cl)cc2Cl)nn1` (stereo not given) are above 256 µg/mL, above 256 µg/mL and 63.4 µg/mL (≈ 130 µM).
On the same counts, the results for `CCCCc1cn(CC(OCc2ccc(F)cc2F)c2ccc(Cl)cc2Cl)nn1` (stereo not given) are above 256 µg/mL, above 256 µg/mL and 21 µg/mL (≈ 47.7 µM).
Turning to `OCCc1cn(CC(OCc2ccc(Cl)cc2)c2ccc(Cl)cc2Cl)nn1` (stereo not given), in test [1], the MIC90 was above 256 µg/mL. Further, the MIC against Candida albicans was above 256 µg/mL. This compound came in with an IC50 in the test on Vero of 24.3 µg/mL (≈ 57 µM).
In test [1], `OCCc1cn(CC(OCc2ccc(OC(F)(F)F)cc2)c2ccc(Cl)cc2Cl)nn1` (stereo not given) registered an MIC90 above 64 µg/mL. In the test with Candida albicans, this compound showed a minimal inhibitory concentration (MIC) above 64 µg/mL.
For `OCCc1cn(CC(OCc2ccc(F)cc2F)c2ccc(Cl)cc2Cl)nn1` (stereo not given), the MIC90 in test [1] came out at 128 µg/mL (≈ 299 µM). In addition, the MIC in the test on Candida albicans is above 256 µg/mL. In the test on Vero, this compound displayed an IC50 of 33.7 µg/mL (≈ 78.6 µM).
In turn, `Clc1ccc(COC(Cn2ccnc2)c2ccc(Cl)cc2Cl)cc1` (stereo not given) [ECONAZOLE] showed an MIC90 in test [1] of 16 µg/mL (≈ 41.9 µM). Besides, the “Selectivity Index” value in test [3] turned out to be 1. For the same compound, the MIC against Candida albicans is 16 µg/mL (≈ 41.9 µM).
As for `CO[C@H]1/C=C/O[C@@]2(C)Oc3c(C)c(O)c4c(O)c(c(/C=N/N5CCN(C)CC5)c(O)c4c3C2=O)NC(=O)/C(C)=C\C=C\[C@H](C)[C@H](O)[C@@H](C)[C@@H](O)[C@@H](C)[C@H](OC(C)=O)[C@@H]1C` [RIFAMPIN], the MIC90 in test [1] was 0.0625 µg/mL (≈ 0.0759 µM).
